KCNK3 block: human KCNK3 channel inhibition, primary screen; O14649; CHO-KCNK3 thallium flux, FluxOR fluorescence; active compounds read low; B-score at 10 µM; actives 0.84% (n = 340,000); AID 602410;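 active = B-score under library mean minus 4 SD, starting fluorescence ratio at most library mean plus 5 SD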;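 also: more negative B-score means stronger inhibition of thallium flux through KCNK3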
KCNK9 inh: inhibitors of human KCNK9 two-pore domain potassium channel; Q9NPC2; HEK293 KCNK9, FluxOR thallium flux fluorescence; active compounds read low; B-score at 10 µM; actives 1.2% (n = 310,000); AID 488922;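 active = ratio B-score over 3 SD below the library mean, with starting fluorescence within 5 SD of its mean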;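 also: negative B-score means less thallium flux so channel inhibition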
Target sequence (Q9NPC2 whole entry, looked up, the tested form may be a part): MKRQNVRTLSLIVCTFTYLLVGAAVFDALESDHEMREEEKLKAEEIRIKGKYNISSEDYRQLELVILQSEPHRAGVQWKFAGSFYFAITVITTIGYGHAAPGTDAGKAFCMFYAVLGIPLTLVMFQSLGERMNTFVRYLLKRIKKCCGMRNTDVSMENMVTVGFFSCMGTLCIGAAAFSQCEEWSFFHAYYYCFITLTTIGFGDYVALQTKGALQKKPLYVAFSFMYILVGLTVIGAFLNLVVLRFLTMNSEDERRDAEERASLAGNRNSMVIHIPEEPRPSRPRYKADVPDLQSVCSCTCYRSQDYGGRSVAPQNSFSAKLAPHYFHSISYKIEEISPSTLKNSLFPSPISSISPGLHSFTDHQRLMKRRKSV
hERG protect: shields human hERG channel from block by proarrhythmic agents; Q12809; CHO-hERG, FluxOR thallium flux, dofetilide IC70 present; activation (rescue from dofetilide block), less the hit threshold, % at 10 µM; actives 0.51% (n = 310,000);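 active = activation above the mean of controls blocked by dofetilide plus 5 SD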;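 also: thallium influx through hERG after potassium depolarization seen as dye fluorescence rise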
KCNQ1 block: blocks the human KCNQ1 potassium channel; P51787; CHO-K1 KCNQ1, FluxOR thallium flux fluorescence; active compounds read high; B-score at 10 µM; actives 1.3% (n = 310,000); AID 2642;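 active = compounds whose thallium flux B-score, printed positive for inhibition, exceeds three library SD while starting fluorescence stays within three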;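 also: channel opened by potassium depolarization with thallium stimulus after 20 min compound exposure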
KCNQ1 act: human KCNQ1 channel potentiation or activation; AID 2648; CHO-K1 KCNQ1, thallium flux FluxOR fluorescence; active compounds read high; B-score at 10 µM; actives 0.35% (n = 310,000);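 active = fluorescence ratio B-score, a plate-corrected score, at least three library SD, with initial intensity B-score within 5 SD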
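Assay system: CHO-K1 cells stably expressing KCNQ1; Medium: assay buffer with matched DMSO; Also added: K+/Tl+ depolarizing stimulus; Dosing: single dose; Timing: dye 90 min, compound 20 min, room temperature; Measured by: kinetic FluxOR thallium fluorescence, 10-s 1-Hz baseline, 110-s post-stimulus read; Read-out: peak-minus-minimum fluorescence over initial fluorescence, negative-control normalized, B-scored.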
KCNQ1 inh valid: confirmation of human KCNQ1 potassium channel inhibitors | shares compounds with KCNQ1 block | KCNQ1 cell line, FluxOR thallium flux fluorescence | inhibition, % at 10 µM | actives 93% (n = 1,600);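 active = primary screen active, with duplicate mean exceeding buffer control mean plus 3 SD of buffer wells, cut at about 28% in these data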;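 also: 0% = buffer control ratio and 100% = XE991 inhibitor control ratio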
CHO Tl flux: counter-screen for KCNQ1 inhibitors: effect in parental CHO cells; AID 588366; fluorescence ratio (Tl flux) at 10 µM; shares compounds with KCNQ1 block; actives 21% (n = 1,600); parental CHO-K1, FluxOR thallium flux fluorescence ratio; active compounds read low; zero means no signal rise above baseline;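 active = mean of duplicate thallium-flux fluorescence ratios in parental host cells more than 5 SD below the buffer control mean, cut at about 0.38 in these data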;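 also: ratio is peak minus minimum fluorescence divided by baseline fluorescence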
KCNQ1 APC inh: human KCNQ1 inhibition validated by electrophysiology; calls only at 10 µM; actives 20% (n = 490); shares compounds with KCNQ1 block; KCNQ1-CHO cells, automated patch clamp current;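 active = KCNQ1 current drop exceeding 3 SD of negative control wells, seen in both duplicate runs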;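 also: steady state current during a 2 s step from -80 to +40 mV; negative values mean current inhibition and positive values mean potentiation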
KCNQ2 inh: KCNQ1 inhibitor that also blocks rat KCNQ2 channel; shares compounds with KCNQ1 block; KCNQ2 cells, FluxOR thallium flux fluorescence; inhibition, % at 10 µM; actives 71% (n = 1,600); AID 651746;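 active = mean percent inhibition of the KCNQ2 thallium signal more than 5 SD above the buffer-only control wells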;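 also: KCNQ2 expressed in CHO cells; 0% = buffer control wells and 100% = XE-991 inhibitor control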
KCNQ1 KCNE1 spec: human KCNQ1/KCNE1 inhibition in KCNQ1 specificity screen; shares compounds with KCNQ1 block; KCNQ1/KCNE1 cells, FluxOR thallium flux fluorescence; inhibition, % at 10 µM; actives 77% (n = 1,600); AID 652147;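 active = mean percent inhibition of duplicate wells above the buffer-only control mean plus 3 SD of those controls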;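 also: 0% = buffer only wells and 100% = XE-991 inhibitor control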
KCNK9 inh conf: confirmation of human KCNK9 potassium channel inhibitors | shares compounds with KCNK9 inh | HEK293 KCNK9 cells, FluxOR thallium flux fluorescence | inhibition, % at 10 µM | actives 43% (n = 4,900) | AID 492992;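 active = thallium signal inhibited by more than 5 SD of the compound-free buffer control wells, on both duplicate plates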;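 also: 0% = assay buffer control wells without compound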
Kir21 sel: mouse Kir2.1 off-target activity of KCNK9 modulators | shares compounds with KCNK9 inh | Kir2.1 cells, FluxOR thallium flux fluorescence | inhibition, % at 10 µM | actives 4% (n = 4,900) | AID 492993;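 active = thallium signal drop more than 5 SD beyond the mean of the no-compound control wells, seen in both duplicate plates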;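 also: signal is fluorescence rise after thallium addition divided by baseline fluorescence; plate controls were assay buffer only for no effect and full block by chlorpromazine control for full effect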
HEK293 Tl ctr: second counter-screen for KCNK9 modulators: effect in non-induced cells; AID 492997; shares compounds with KCNK9 inh; inhibition, % at 10 µM; actives 40% (n = 4,900); non-induced KCNK9-HEK293, FluxOR thallium flux;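 active = thallium signal drop beyond 5 SD of the untreated control mean, on both duplicate plates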;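 also: plate controls were buffer only IC0 wells for no effect and SID17386958 at its maximal inhibitory level for full effect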
KCNK3 inh conf: human KCNK3 channel inhibition, confirmation assay | CHO-KCNK3 thallium flux, FluxOR fluorescence; 0% buffer, 100% carvedilol maximal block | ratio percent of control, % at 10 µM | shares compounds with KCNK3 block | AID 651638 | actives 99% (n = 2,400);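 active = ratio percent of control, averaged over triplicates, above buffer control mean plus 5 SD, cut at about 64% in these data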;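 also: ratio is the fluorescence rise from min to max over baseline after thallium stimulus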
KCNK3 noninduced: activity in cells without induced KCNK3 expression; shares compounds with KCNK3 block; AID 651747; non-induced KCNK3 parental cells, FluxOR thallium flux; active compounds read low; thallium flux ratio (lower = more inhibition) at 10 µM; actives 40% (n = 2,400);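 active = thallium flux ratio, averaged over three wells, more than 5 SD below the buffer control mean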;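 also: host cells are CHO cells without KCNK3 induction; ratio is peak minus trough fluorescence over baseline then normalized to buffer controls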
An asterisk follows results filed as active; i = inactive; · = no result given; + = active, no number. Most compounds without a hit are left out; they make up all but 3.1% or so of the library.

SMILES	KCNK3 block	KCNK9 inh	hERG protect	KCNQ1 block	KCNQ1 act	KCNQ1 inh valid	CHO Tl flux	KCNQ2 inh	KCNQ1 KCNE1 spec	KCNK3 inh conf	KCNK3 noninduced	others
O=C(C[C@@H]1C/C=C\CCC(=O)OC[C@@H]2CCCN2C1=O)N[C@@H](CO)Cc1ccccc1	i	·	·	·	·	·	·	·	·	·	·
CC(=O)NC(CC(=O)NC1CCCc2ccccc21)c1ccccc1 (centres undefined)	i	i	-3	i	i	·	·	·	·	·	·
O=C(O)CC(c1ccc(C(F)(F)F)cc1)N1Cc2ccccc2C1=O (centres undefined)	i	i	-5	i	i	·	·	·	·	·	·
S=C(NCc1ccccc1)NC1CCCc2ccccc21 (centres undefined)	-13*	i	-12	8*	i	0	0.48	66%*	i	112*	i
FC(F)Sc1ccc(NC(=S)NC2CCCCC2)cc1	-10*	i	-20	10*	i	78*	0.53	i	36%*	104*	i
O=c1c2c(nc(NCCO)n1CC1CCCCC1)-c1ccccc1CC21CCCC1	-16*	-7.4*	4	6*	i	91*	0.43	104%*	i	115*	0.16*	KCNQ1 APC inh=i
CC(C)(C)OC(=O)C[C@H]1C/C=C\C[C@@H](CC(=O)NCCO)C(=O)NCCOC1=O	i	·	·	·	·	·	·	·	·	·	·
COc1ccc(N2CCN(c3ncnc4scc(-c5ccc(F)cc5)c34)CC2)cc1	-11*	i	-11	8*	i	95*	0.36*	74%*	104%*	110*	i
Cc1cc(C)c(C#N)c(SCSCc2ccccc2)n1	-9.7*	i	-18	6*	i	86*	0.38*	110%*	125%*	107*	i
O=S(=O)(Nc1cccc(-n2cnnn2)c1)c1ccccc1	i	i	-10	i	i	·	·	·	·	·	·
CCCN1CCc2c(sc(NC(=O)c3ccc(S(=O)(=O)N(C)c4ccccc4)cc3)c2C(=O)NC)C1	-9*	i	-30	15*	i	144*	0.28*	i	+	171*	0.055*
CCc1cc(=S)n2c([nH]c3ccccc32)c1C#N	-9.3*	i	-11	11*	i	102*	0.44	112%*	82%*	137*	0.057*	KCNQ1 APC inh=i
CC(=O)Nc1sc2c(c1C#N)CCC(C)C2 (centres undefined)	i	i	-6	i	i	·	·	·	·	·	·

Compound activity (PubChem BioAssay)
